Assay [1] concerns Rattus norvegicus. Briefly: Effect on 3,4-dihydroxyphenylacetic acid concentration in rat striatum, after 0.1 mg/kg sc administration. To be noted: route subcutaneous. In kind it is functional. The method, boiled down:
(§1)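 Male Wistar rats (~150 g) were given drug or apomorphine HCl sc and decapitated 1 h later. Striatal DOPAC and HVA were quantified by LC with electrochemical detection. Results are mean ± SE, five rats/group, P < 0.05.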

Assay [2] relates to Rattus norvegicus. As to the kind of experiment: Decreased accumulation of 5-hydroxytryptophan after decarboxylase inhibition in the hypothalamus of rat at a dose 0.03mg/Kg, sc. In kind it is functional, organism-based. The method, boiled down:
(§2)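 Male Wistar rats (~150 g) got drug sc in dilute HCl. NSD 1015 (100 mg/kg, ip) was given 30 min after drug and 30 min before decapitation. Hypothalamic 5-HTP was measured by LC with electrochemical detection. Results are mean ± SE, five rats per treated group and six controls; significance at P < 0.01.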

Assay [3] deals with Rattus norvegicus. Briefly: Effect on serum corticosterone in serum of rats after sc administration (0.1 mg/kg dose) (experiment 1). In kind it is functional, organism-based. In a few lines: (§3)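 Male Wistar rats (~150 g) housed at 24 °C with lights 7 a.m.–7 p.m. Compound in dilute HCl given sc 1 h before decapitation. Serum corticosterone measured spectrofluorometrically, μg/100 mL. Five rats per group, mean ± SE. Significance set at P < 0.05 versus the vehicle control.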

The species named for assay [4] is Rattus norvegicus. As to the kind of experiment: Effect of fluoxetine on the elevation of serum corticosterone at a dose 100 ug/mL, No pretreatment. In kind it is functional, organism-based. The method, boiled down:
(§4)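 Rats got fluoxetine HCl (10 mg/kg, ip) or no pretreatment. 16 h later, drug (0.3 mg/kg, sc, dilute HCl) or p-chloroamphetamine HCl (2.5 mg/kg, ip) was given, with decapitation 1 h after. Serum corticosterone was measured spectrofluorometrically. Results are mean ± SE, five male Wistar rats/group, P < 0.05.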

Assay [5] relates to Rattus norvegicus. Briefly: Effect of Metergoline on the elevation of serum corticosterone, after sc administration (0.1 mg/kg) Metergoline pretreament. In kind it is functional, organism-based. The method, boiled down: (§5)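 Male Wistar rats (~150 g) received metergoline (3 mg/kg, ip) or no pretreatment. Drug was given sc in dilute HCl 1 h later, and rats were decapitated 1 h after that. Serum corticosterone was determined spectrofluorometrically. Results are mean ± SE, five rats/group, P < 0.05 versus the corresponding control.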

For assay [6], the species on record is Rattus norvegicus. As to the kind of experiment: Effect of fluoxetine on the elevation of serum corticosterone, Fluoxetine pretreament. In kind it is functional, organism-based. The method, boiled down:
as §4

In assay [7] the test system is Rattus norvegicus. Briefly: Effect on 3,4- dihydroxyphenylacetic acid concentration in rat striatum, after 0.03 mg/kg sc administration. In kind it is functional. To be noted: route subcutaneous. In a few lines: as §1
The subject of assay [8] is Rattus norvegicus. Briefly: Effect on 5-hydroxyindoleacetic acid in rat whole brain, after sc administration (0.3 mg/kg dose) (experiment 1). In kind it is functional, organism-based. The method, boiled down:
(§6)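 Drug was given sc in dilute HCl to male Wistar rats (~150 g), with decapitation 1 h later. Whole brains were frozen on dry ice and held at −15 °C. […] Results are mean ± SE, five rats/group, P < 0.05 versus vehicle control.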

Assay [9] relates to Rattus norvegicus. As to the kind of experiment: Effect on homovanillic acid concentration in rat striatum, after 0.3 mg/kg sc administration. In kind it is functional. Particulars: route subcutaneous. The method, boiled down: as §1
For assay [10], the species on record is Rattus norvegicus. Briefly: Effect of […] on the elevation of serum corticosterone at a dose 100 ug/mL No pretreatment. In kind it is functional, organism-based. In a few lines: (§7)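 Rats got p-chlorophenylalanine (300 mg/kg, ip) or no pretreatment. 24 h later, drug (0.3 mg/kg, sc, dilute HCl) or p-chloroamphetamine HCl (2.5 mg/kg, ip) was given, and rats were killed 1 h after. Serum corticosterone was measured spectrofluorometrically. Results are mean ± SE, five male Wistar rats/group.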

For assay [11], the target named is Serotonin 1 (5-HT1) receptor (Rattus norvegicus, UniProt P28564+P30940+P19327+P28565). Briefly: Binding affinity towards 5-hydroxytryptamine 1 receptor using [3H]5-HT as a radioligand from rat frontal cortex homogenates. In kind it is tissue-based.
In assay [12] the test system is Rattus norvegicus. As to the kind of experiment: Effect on 3,4-dihydroxyphenylacetic acid concentration in rat striatum, after 0.3 mg/kg sc administration. In kind it is functional. Particulars: route subcutaneous. In a few lines: as §1
The subject of assay [13] is Rattus norvegicus. Briefly: Effect on homovanillic acid concentration in rat striatum, after 0.1 mg/kg sc administration. Particulars: route subcutaneous. In kind it is functional. The method, boiled down:
as §1

In assay [14] the test system is Rattus norvegicus. Briefly: Effect of Metergoline on the elevation of serum corticosterone, after sc administration (0 mg/kg) Metergoline pretreament. In kind it is functional, organism-based. The method, boiled down: as §5
The test system of assay [15] is Rattus norvegicus. As to the kind of experiment: Effect on concentration of serotonin in rat brain striatum after 0.3 mg/kg sc administration. Set-up: dose 0.3 mg/kg. In kind it is functional, organism-based. In a few lines: (§8)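 Male Wistar rats (~150 g) were injected sc with drug in dilute HCl and decapitated 1 h later. Hypothalamus and striatum were dissected and frozen on dry ice. […] Results are mean ± SE, five rats/group, P < 0.05.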

For assay [16], the system named is Rattus norvegicus. As to the kind of experiment: Decreased accumulation of 5-hydroxytryptophan after decarboxylase inhibition in the hypothalamus of rat at a dose 0.01mg/Kg, sc. In kind it is functional, organism-based. In a few lines: as §2
For assay [17], the species on record is Rattus norvegicus. Briefly: Effect of […] on the elevation of serum corticosterone at a dose 100 ug/mL PCPA pretreated. In kind it is functional, organism-based. The method, boiled down: as §7
The test system of assay [18] is Rattus norvegicus. Briefly: Effect on serum corticosterone in serum of rats after sc administration (0.3 mg/kg dose) (experiment 1). In kind it is functional, organism-based. In a few lines:
as §3

Assay [19] concerns Rattus norvegicus. As to the kind of experiment: Effect on concentration of 5HIAA in rat brain striatum after 0.3 mg/kg sc administration. In kind it is functional, organism-based. Also on record: dose 0.3 mg/kg. The method, boiled down: as §8
Assay [20] relates to Rattus norvegicus. Briefly: Effect on 5-hydroxyindoleacetic acid in rat whole brain, after sc administration (0 mg/kg dose) (experiment 1). In kind it is functional, organism-based. The method, boiled down: as §6
The subject of assay [21] is Rattus norvegicus. Briefly: Effect on 5-hydroxyindoleacetic acid in rat whole brain, after sc administration (1 mg/kg dose) (experiment 1). In kind it is functional, organism-based. The method, boiled down:
as §6

Assay [22] has as its system Rattus norvegicus. Briefly: Effect on serotonin in rat whole brain, after sc administration (0.1 mg/kg dose) (experiment 1). In kind it is functional, organism-based.

One compound from ChEMBL document CHEMBL1124171, “Ergolines as selective 5-HT1 agonists” (J Med Chem, 1988) can be followed below.

Where only a bound is given, the exact number is not on record here.

As for `C[C@@H]1C=C2c3cccc4c3[C@@H](CN4)C[C@H]2N(C)C1`, the DOPAC concentration with Rattus norvegicus [1] came to 4.44 nM/g; in the assay on Rattus norvegicus [7], 3.81 nM/g; in the assay with Rattus norvegicus [12], 4.62 nM/g. The Concentration with Rattus norvegicus [2] was found to be 1.19 nM/g; in the assay on Rattus norvegicus [3], 33.8 nM/g; in the assay with Rattus norvegicus [8], 1.45 nM/g; in the assay with Rattus norvegicus [15], 1.94 mg/kg; with Rattus norvegicus [16] it was 1.64 nM/g; in the assay on Rattus norvegicus [18], 46.6 nM/g. Also, the Concentration with Rattus norvegicus [19] is below 2.38 mg/kg; with Rattus norvegicus [20] it was 1.89 nM/g; in the assay on Rattus norvegicus [21], 1.47 nM/g; with Rattus norvegicus [22], 2.59 nM/g. The Serum corticosterone in the assay filed under Rattus norvegicus [4] was below 68.2 µg/mL; in the assay with Rattus norvegicus [5], 46.8 µg/mL; in the assay filed under Rattus norvegicus [6], below 61.2 µg/mL; in the assay listed under Rattus norvegicus [10], 47.3 µg/mL; in the assay with Rattus norvegicus [14], 6.2 µg/mL; in the assay listed under Rattus norvegicus [17] it was 42 µg/mL. In addition, the Homovanillic acid concentration in the assay with Rattus norvegicus [9] was 3.27 nM/g; with Rattus norvegicus [13], 3.65 nM/g. Besides, the IC50 (commonly the concentration needed to halve the response being measured) in assay [11] was 17 nM.
